Screening results (PubChem)
An excerpt weighted towards active compounds, which were near 4.8% of everything screened.
UCH37 DUB inh – inhibitors of human deubiquitinating enzyme UCH37 | inhibition, % (no concentration beside the values) | purified proteasome/UCH37, Ub-AMC cleavage fluorescence | Q9Y5K5 | 330,000 compounds, 0.33% hits;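 active means mean inhibition over replicate wells above about 20%, limit read from the data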;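 further: 0% = compound-free wells with enzyme and 100% = wells lacking proteasome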
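System: Proteasome-associated human UCH37 deubiquitinase; Input: 0.15 nM proteasome in added enzyme buffer; Also added: Ub-AMC substrate from 1 µM stock; Incubation: 30 min compound-proteasome preincubation then 25 min substrate reaction, room temperature; Detection: fluorescence, ex 355 nm, em 460 nm; Read-out: % inhibition of Ub-AMC cleavage fluorescence; Benchmarks: no-proteasome and no-compound wells.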
PAFAH1B3 inh – PAFAH1B3 (human) inhibition. Q15102. recombinant PAFAH1B3, FP-rhodamine probe, fluorescence polarization. inhibition, % at 3.39 µM. 340,000 compounds, 0.28% hits. AID 492972;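 active means inhibition above the screen-wide average of all tested compounds plus 3 SD, cut at about 25% in these data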;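 further: 0% = enzyme with DMSO only and 100% = wells lacking PAFAH1B3 protein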
Target sequence (Q15102 whole entry, looked up): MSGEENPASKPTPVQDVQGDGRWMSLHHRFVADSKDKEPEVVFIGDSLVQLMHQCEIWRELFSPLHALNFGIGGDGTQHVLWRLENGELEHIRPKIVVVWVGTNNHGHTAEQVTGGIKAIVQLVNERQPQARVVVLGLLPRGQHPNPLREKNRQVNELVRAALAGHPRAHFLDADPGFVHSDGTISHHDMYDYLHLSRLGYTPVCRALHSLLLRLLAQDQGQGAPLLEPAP
PAFAH1B2 FP inh – blocks human PAF acetylhydrolase 1b catalytic subunit 2. P68402. recombinant PAFAH1B2, FP-rhodamine activity probe, fluorescence polarization. inhibition, % at 3.39 µM. 340,000 compounds, 1.2% hits. AID 492953;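 active means inhibition above the mean of all tested compounds plus 3 SD, cut at about 24% in these data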;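 further: 0% = enzyme with DMSO and 100% = wells lacking PAFAH1B2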
Target sequence (P68402 whole entry, looked up): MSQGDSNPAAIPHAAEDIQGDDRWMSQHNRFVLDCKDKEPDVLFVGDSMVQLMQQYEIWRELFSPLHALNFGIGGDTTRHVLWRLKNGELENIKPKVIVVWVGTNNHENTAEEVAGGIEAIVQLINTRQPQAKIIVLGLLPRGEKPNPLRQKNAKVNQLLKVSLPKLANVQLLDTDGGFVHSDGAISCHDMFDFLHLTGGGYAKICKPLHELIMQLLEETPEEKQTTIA
GRIN3A LBD mod – NR3A (human) ligand-binding domain modulation. AID 1259313. Tm shift relative to glycine control, % at 25 µM. 340,000 compounds, 2.5% hits. NR3A LBD differential scanning fluorimetry, Tm shift; 0% = protein alone, 100% = glycine-bound protein;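 active means melting temperature shift of at least 10% of the positive control shift, at one fixed dose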
pPAFAH FP inh – inhibitors of human plasma PAF acetylhydrolase (pPAFAH). recombinant pPAFAH, FP-rhodamine probe fluorescence polarization. inhibition, % at 3.39 µM. 330,000 compounds, 1.5% hits. AID 463082;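 active means inhibition above the mean inhibition across the screen plus 3 SD, cut at about 25% in these data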;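 further: inhibitors block binding of the rhodamine activity-based probe so polarization drops; 0% = enzyme with DMSO and 100% = wells lacking pPAFAH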
PAFAH2 inh – PAFAH2 (human) inhibition | recombinant PAFAH2, FP-rhodamine activity probe, fluorescence polarization | 340,000 compounds, 0.99% hits | inhibition, % at 3.39 µM | Q99487;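 active means inhibition above the mean over all tested compounds plus 3 SD, cut at about 30% in these data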;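 further: inhibitors block probe labeling of enzyme so polarization drops; 0% = enzyme with DMSO and 100% = wells lacking PAFAH2 protein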
PAFAH2 confirm – PAFAH2 (human) inhibition, confirmed | inhibition, % at 3.39 µM | AID 493030 | 2,300 compounds, 65% hits | recombinant PAFAH2, FP-rhodamine activity probe, fluorescence polarization | shares compounds with PAFAH2 inh;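 active means mean inhibition over three repeats above a set limit taken from the earlier primary screen, cut at about 30% in these data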;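 further: inhibitor blocks binding of rhodamine activity probe so polarization falls; 0% = enzyme with DMSO and 100% = wells lacking PAFAH2 protein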
* hit, by the source's call.

How did COc1ccc(-c2nc(/C=C3\C(C)=Nc4ccccc43)c(O)o2)cc1 do in these assays?
UCH37 DUB inh: 5.4; PAFAH1B3 inh: 7.7; PAFAH1B2 FP inh: -0.4; GRIN3A LBD mod: -3.6; pPAFAH FP inh: 13.5; PAFAH2 inh: 5.0

What do the screens show for `COc1ccc(C(=O)OCC(=O)N2CCc3ccccc32)cc1S(=O)(=O)N1CCOCC1`?
UCH37 DUB inh: -0.2; PAFAH1B3 inh: 3.3; PAFAH1B2 FP inh: 4.5; GRIN3A LBD mod: 0.4; pPAFAH FP inh: -2.0; PAFAH2 inh: 67.8*; PAFAH2 confirm: 69.2*

What do the screens show for `Cc1cc(C(=O)OCC(=O)NC2CCC(C)CC2)c(C)o1` (centres undefined)?
UCH37 DUB inh: 3.9; PAFAH1B3 inh: 4.3; PAFAH1B2 FP inh: 3.5; GRIN3A LBD mod: -0.1; pPAFAH FP inh: 2.2; PAFAH2 inh: 71.5*; PAFAH2 confirm: 68.9*

How did O=C(COC(=O)c1ccc2c(c1)OCCO2)NC1CCCCC1 do in these assays?
PAFAH1B3 inh: -3.0; PAFAH1B2 FP inh: -1.8; GRIN3A LBD mod: 1.1; pPAFAH FP inh: 8.1; PAFAH2 inh: 87.1*; PAFAH2 confirm: 76.6*

Results for COc1ccccc1CNC(=O)COC(=O)c1ccc(NC(N)=O)cc1 ?
UCH37 DUB inh: 6.6; PAFAH1B3 inh: -3.3; PAFAH1B2 FP inh: 2.0; GRIN3A LBD mod: -1.5; pPAFAH FP inh: 0.5; PAFAH2 inh: 56.0*; PAFAH2 confirm: 51.6*

Results for COc1ccc(C(=O)OCC(=O)NC2CC2)cc1S(=O)(=O)N(C)Cc1ccccc1 ?
UCH37 DUB inh: -1.8; PAFAH1B3 inh: 3.6; PAFAH1B2 FP inh: 3.7; GRIN3A LBD mod: 3.9; pPAFAH FP inh: 20.9; PAFAH2 inh: 53.8*; PAFAH2 confirm: 49.5*

What do the screens show for `O=C(OCCCc1cc2ccccc2c(=O)o1)c1ccc2c(c1)OCO2`?
UCH37 DUB inh: -2.4; PAFAH1B3 inh: 0.2; PAFAH1B2 FP inh: -1.7; GRIN3A LBD mod: 4.0; pPAFAH FP inh: 8.2; PAFAH2 inh: 38.5*; PAFAH2 confirm: 15.5

Results for COc1ccccc1/C=C/c1nc2ccc(OC(C)=O)cc2c(=O)o1 ?
UCH37 DUB inh: -302.5; PAFAH1B3 inh: 9.2; PAFAH1B2 FP inh: 1.5; GRIN3A LBD mod: 4.3; pPAFAH FP inh: 13.3; PAFAH2 inh: 77.7*; PAFAH2 confirm: 66.7*

How did Cc1ccc(S(=O)(=O)ON=C2CCCc3ccccc32)cc1 do in these assays?
UCH37 DUB inh: 5.8

Results for O=c1cc(-c2ccco2)nc(SCc2cccc(Cl)c2)[nH]1 ?
UCH37 DUB inh: -1.0; PAFAH1B3 inh: 1.9; PAFAH1B2 FP inh: -3.5; GRIN3A LBD mod: 1.6; pPAFAH FP inh: 4.6; PAFAH2 inh: 32.1*; PAFAH2 confirm: 17.4

Results for CC(=O)N1CCN(c2nc(-c3ccco3)c3c(c2C#N)CC(C)(C)SC3)CC1 ?
UCH37 DUB inh: -91.5; PAFAH1B3 inh: 1.7; PAFAH1B2 FP inh: 4.5; GRIN3A LBD mod: 2.2; pPAFAH FP inh: 16.5; PAFAH2 inh: 13.7

Results for O=C(COC(=O)/C=C/c1ccc(F)cc1)NC1CCCCCC1 ?
UCH37 DUB inh: 0.8; PAFAH1B3 inh: 2.9; PAFAH1B2 FP inh: -0.3; GRIN3A LBD mod: -4.0; pPAFAH FP inh: 11.9; PAFAH2 inh: 89.4*; PAFAH2 confirm: 80.8*

How did O=C(NN=Cc1cn(-c2ccccc2)nc1-c1cccnc1)c1ccccc1 do in these assays?
UCH37 DUB inh: 5.6

What do the screens show for `COc1cc(C(=O)OCC(=O)Nc2ccc(C)cc2)cc(OC)c1OC`?
UCH37 DUB inh: -0.2; PAFAH1B3 inh: 6.3; PAFAH1B2 FP inh: 2.2; GRIN3A LBD mod: -0.8; pPAFAH FP inh: -0.4; PAFAH2 inh: 30.5*; PAFAH2 confirm: 16.2

What do the screens show for `CC(CCc1ccccc1)=NNC(=O)C(=O)Nc1cccc(Cl)c1`?
UCH37 DUB inh: 1.0
